High-throughput results deposited in PubChem BioAssay by Broad Institute.
SIRT5 block: inhibitors of human sirtuin-5 desuccinylase. Purified SirT5, succinyl-peptide AMC, trypsin-coupled fluorescence. inhibition, % at 15 µM. 330,000 compounds, 1.1% hits; in the data active = inhibition above about 15%
Target sequence (Q9NXA8 whole entry, looked up): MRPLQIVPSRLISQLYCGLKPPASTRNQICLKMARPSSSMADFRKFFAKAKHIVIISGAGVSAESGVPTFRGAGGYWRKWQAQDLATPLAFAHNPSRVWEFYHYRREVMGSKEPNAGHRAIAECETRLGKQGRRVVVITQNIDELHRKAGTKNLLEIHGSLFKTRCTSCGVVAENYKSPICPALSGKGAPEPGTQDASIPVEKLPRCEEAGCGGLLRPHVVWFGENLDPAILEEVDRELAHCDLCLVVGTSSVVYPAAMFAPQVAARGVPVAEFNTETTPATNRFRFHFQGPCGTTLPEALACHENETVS
FGF22 binding: FGF22 (human) thermal shift binding | Q9HCT0 | 340,000 compounds, 1.5% hits | AID 651658 | activity (Tm shift, normalised), % at 9.99 µM | recombinant FGF22 thermal shift, SYPRO orange fluorescence; percent of sucrose octasulfate shift, DMSO zero;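 active = mean Tm shift, scaled 0 neutral to 100 positive control, at about 1.3% or above, every replicate too, limit read from the data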
FN deposition inh: fibronectin deposition inhibition | AH1F fibroblasts, Alexa488-fibronectin deposition fluorescence, overnight | inhibition, % at 12.6 µM | 350,000 compounds, 0.086% hits | AID 743247;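 active = mean inhibition across replicates of 30% or more, regardless of how many single replicates reach that level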
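Assay system: AH1F fibroblast monolayer, labelled fibronectin deposition. Amount: 10000 cells per well. Also added: labelled fibronectin 24 nM. Compound: single-point pinned compound. Incubation: cell attachment 1 h, compound and FN exposure overnight. Detection: fluorescence after three HBSS washes, excitation 485 nm, emission 525 nm. Read-out: inhibition of fibronectin deposition signal.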
ARNT TACC3 PPI: disruptors of human ARNT/TACC3 interaction | Q9Y6A5 | AlphaScreen His-ARNT PAS-B/GST-TACC3 binding, luminescence; TACC3 fragment carries E629A point mutation | inhibition, % at 9.99 µM | 390,000 compounds, 0.66% hits | AID 623870;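 active = mean inhibition of replicates at least 50% and at least half of replicates each reaching 50%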
DENV2 CPE rescue: protects cells from dengue virus 2 cytopathic effect. 350,000 compounds, 1.7% hits. DENV2-infected cells, cytopathic effect rescue, plate reader. CPE inhibition, % at 9.99 µM; in the data active = CPE inhibition above about 20%, passing the limit was not always enough; tested in BHK-21 cells
Xi reactivation: X-chromosome reactivation activator | 360,000 compounds, 0.055% hits | activation, % at 7.58 µM | AID 743238 | XiGFP mouse fibroblasts, % GFP-positive cells imaging, 3 d; cells co-treated with 5-aza-dC sensitizer; scaled so ellipticine positive control = 100%;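 active = mean normalized replicate activation at least 10% and every replicate at or above 10%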
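System: XiGFP fibroblasts, SV40-immortalized. Medium: DMEM plus 5-aza-dC sensitizer. Doses: single point. Timing: 3 d treatment, 15 min room-temperature fixation. Control set: ellipticine 6 µM.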
A number is an active result. Sampled rows, rich in hits. Any-hit rate of the full collection: about 3.8%.

`Cc1cccc2c(N=O)c(O)n(CCc3ccccc3)c12` gave SIRT5 block 16, FGF22 binding inactive, FN deposition inh inactive, ARNT TACC3 PPI inactive, DENV2 CPE rescue inactive and Xi reactivation inactive.
`CNC(=O)C[C@H]1CC[C@H]2[C@@H](COc3ccc(NC(=O)c4cc(C)on4)cc3C(=O)N2C)O1` gave FGF22 binding inactive, FN deposition inh inactive, ARNT TACC3 PPI inactive, DENV2 CPE rescue inactive and Xi reactivation inactive.
`COc1ccc(S(=O)(=O)N(C)CC(=O)Nc2ccc(C)cc2)cc1OC` gave SIRT5 block inactive, FGF22 binding 43, FN deposition inh inactive, ARNT TACC3 PPI inactive, DENV2 CPE rescue inactive and Xi reactivation inactive.
O=C(O)c1cccc(NC(=S)NC(=O)c2ccc(-c3ccccc3)cc2)c1 was read as SIRT5 block inactive, FGF22 binding inactive, FN deposition inh inactive, ARNT TACC3 PPI inactive, DENV2 CPE rescue inactive and Xi reactivation inactive.
For CN(C)S(=O)(=O)c1cccc(NC(=O)CCCSc2ccccc2)c1 the results were SIRT5 block inactive, FGF22 binding inactive, FN deposition inh inactive, ARNT TACC3 PPI inactive and DENV2 CPE rescue inactive.
`CCNC(=O)C[C@H]1CC[C@H]2[C@@H](COC[C@@H](O)CN2C(=O)Nc2ccc(Cl)c(Cl)c2)O1` gave SIRT5 block inactive, FGF22 binding inactive, FN deposition inh inactive, ARNT TACC3 PPI inactive, DENV2 CPE rescue inactive and Xi reactivation inactive.
COCc1cn(CC[C@H]2CC[C@@H](NC(=O)c3ccncc3)[C@@H](CO)O2)nn1 was read as SIRT5 block inactive, FGF22 binding inactive, FN deposition inh inactive, ARNT TACC3 PPI inactive, DENV2 CPE rescue inactive and Xi reactivation inactive.
For CC(C)CC(NC(N)=O)C(=O)NCCc1ccc(Cl)cc1Cl (configuration not stated) the results were SIRT5 block inactive, FGF22 binding 43.9, FN deposition inh inactive, ARNT TACC3 PPI inactive, DENV2 CPE rescue inconclusive and Xi reactivation inactive.
Screening COc1ccc(CN(C)C[C@H]2OCCCC[C@@H](C)Oc3ccc(NC(=O)Nc4ccc(F)cc4)cc3C(=O)N([C@@H](C)CO)C[C@@H]2C)cc1 returned SIRT5 block 100, FGF22 binding inactive, ARNT TACC3 PPI inactive, DENV2 CPE rescue inactive and Xi reactivation inactive.
N#CC(Cc1ccccc1OC(F)F)c1nc2ccccc2[nH]1 (configuration not stated) was read as SIRT5 block inactive, FGF22 binding inactive, FN deposition inh inactive, ARNT TACC3 PPI inactive, DENV2 CPE rescue 24.6 and Xi reactivation inactive.
Screening COc1cc(C(=O)N2CCN(c3ccccc3OC)CC2)c([N+](=O)[O-])cc1OC returned SIRT5 block inactive, FGF22 binding inactive, ARNT TACC3 PPI inactive, DENV2 CPE rescue inactive and Xi reactivation inactive.
`Cc1ccc(S(=O)(=O)NCCCCCC(=O)Nc2c(C)n(C)n(-c3ccccc3)c2=O)cc1` gave SIRT5 block inactive, FGF22 binding 43.2, FN deposition inh inactive, ARNT TACC3 PPI inactive, DENV2 CPE rescue inactive and Xi reactivation inactive.
For CN(C)CC(=O)N1[C@@H]2c3cccc(=O)n3C[C@H]1[C@H](CO)[C@H]2C(=O)NCc1ccccc1 the results were SIRT5 block inactive, FGF22 binding inactive, ARNT TACC3 PPI inactive, DENV2 CPE rescue 20 and Xi reactivation inactive.
For COCc1ccc(CN2CCc3c([nH]c4ccccc34)C2CC(C)C)o1 (configuration not stated) the results were SIRT5 block inactive, FGF22 binding 43, FN deposition inh inactive, ARNT TACC3 PPI inactive, DENV2 CPE rescue inactive and Xi reactivation inactive.
N#C[C@@H]1[C@@H](c2ccc(C#CC3CCCCC3)cc2)[C@H](CO)N1C(=O)Cc1ccccn1 was read as SIRT5 block inactive, FGF22 binding inactive, FN deposition inh inactive, ARNT TACC3 PPI inactive, DENV2 CPE rescue 67.0 and Xi reactivation inactive.
C[C@H](NC(=O)C[C@@H]1CC[C@H]2[C@@H](COC[C@@H](O)CN2C(=O)Nc2cccc(F)c2)O1)c1ccccc1 was read as SIRT5 block 19, FGF22 binding inactive, FN deposition inh inactive, ARNT TACC3 PPI inactive, DENV2 CPE rescue inactive and Xi reactivation inactive.
Screening C[C@@H]1CN([C@@H](C)CO)C(=O)c2cc(NC(=O)C3CC3)ccc2O[C@H]1CN(C)Cc1ccncc1 returned SIRT5 block inactive, FGF22 binding inactive, ARNT TACC3 PPI inactive, DENV2 CPE rescue inactive and Xi reactivation inactive.
